Laboratory results reported in ChEMBL document CHEMBL1126633, “Prodrugs of doxorubicin and melphalan and their activation by a monoclonal antibody-penicillin-G amidase conjugate” (J Med Chem, 1993).

What was measured:
Assay type in all cases: functional, cell-based
H2981 cell line [1] = assay: Inhibition of [3H]thymidine incorporation in human lung adenocarcinoma cells in the presence of PGA enzyme
Summary of the method: (§1)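 H2981 human lung adenocarcinoma cells (10^7 cells/0.2 mL in IMDM with 10% FBS) were exposed to compound with or without added PGA at 37 °C for 4 h, then washed and counted. Triplicates were plated at 10^5 cells/mL, grown 24 h, and pulsed 24 h with [3H]thymidine (1 µCi/well). IC50 is the concentration giving 50% inhibition of incorporation.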

H2981 cell line [2] = assay: Inhibition of [3H]thymidine incorporation in human lung adenocarcinoma cells in the absence of PGA enzyme; conditions: H2981, 4 h; summary of the method: as §1
H2981 cell line [3] = assay: Inhibition of [3H]thymidine incorporation in human lung adenocarcinoma cells in the absence of PGA enzyme (compound + 10 micro g/mL calf intestine alkaline phosphatase); conditions: H2981, 4 h
Summary of the method: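 H2981 cells in IMDM with 10% FBS were exposed to compound without PGA for 4 h at 37 °C. Calf intestinal alkaline phosphatase was added to the incubation at 10 µg/mL. Cells were then washed, plated in triplicate at 10^5 cells/mL, grown 24 h and pulsed 24 h with [3H]thymidine (1 µCi/well). IC50 is the concentration giving 50% inhibition of incorporation.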

Structure (SMILES)	IC50 (H2981 cell line [1]; Homo sapiens, H2981, 4 h) [µM]	IC50 (H2981 cell line [2]) [µM]	IC50 (H2981 cell line [1]; h2981) [µM]	IC50 (H2981 cell line [3]) [µM]
O=C(Cc1ccccc1)NC(Cc1ccc(N(CCCl)CCCl)cc1)C(=O)O (configuration not stated)	5	100		
COc1cccc2c1C(=O)c1c(O)c3c(c(O)c1C2=O)C[C@@](O)(C(=O)CO)C[C@@H]3OC1CC(NC(=O)Cc2ccc(OP(=O)(O)O)cc2)C(O)C(C)O1 (stereo in doubt)			0.7	> 1000
COc1cccc2c1C(=O)c1c(O)c3c(c(O)c1C2=O)C[C@@](O)(C(=O)CO)C[C@@H]3OC1CC(NC(=O)Cc2ccc(OP(=O)(O)O)cc2)C(O)C(C)O1 (stereo in doubt; 4)		> 1000	4	
COc1cccc2c1C(=O)c1c(O)c3c(c(O)c1C2=O)C[C@@](O)(C(=O)CO)C[C@@H]3O[C@H]1C[C@H](N)[C@H](O)[C@H](C)O1 [DOXORUBICIN]		0.7		
N[C@@H](Cc1ccc(N(CCCl)CCCl)cc1)C(=O)O [MELPHALAN]		5		

Results, then the compound that gave them:

IC50 (H2981 cell line [1]; Homo sapiens, H2981, 4 h) [µM]	IC50 (H2981 cell line [2]) [µM]	IC50 (H2981 cell line [1]; h2981) [µM]	IC50 (H2981 cell line [3]) [µM]	Structure (SMILES)
10	> 1000			COc1cccc2c1C(=O)c1c(O)c3c(c(O)c1C2=O)C[C@@](O)(C(=O)CO)C[C@@H]3OC1CC(NC(=O)Cc2ccc(N)cc2)C(O)C(C)O1 (some centres not stated)
0.2	2			COc1cccc2c1C(=O)c1c(O)c3c(c(O)c1C2=O)C[C@@](O)(C(=O)CO)C[C@@H]3OC1CC(NC(=O)Cc2ccccc2)C(O)C(C)O1 (some centres not stated)
